From ChEMBL document CHEMBL1795218, “Selective bone targeting 5-fluorouracil prodrugs: synthesis and preliminary biological evaluation” (Bioorg Med Chem, 2011)
The source made the active and inactive calls. The calls are words filed in the database; no cut-off is given here. Residues, ends and D or L forms follow the SMILES beside them. *: point of attachment. Acetyl(5-fluorouracil-1-yl) = O=C(Cn1cc(F)c(=O)[nH]c1=O)*; X1 = O=C(CCC(=O)*)OCn1cc(F)c(=O)[nH]c1=O

Key:
Hydroxyapatite [1] = assay: Binding affinity to bone mineral hydroxyapatite assessed as binding index after 0.5 hrs by UV-spectrophotometer analysis relative to 5-fluorouracil; design: concentration or dose not given beside the values
Hydroxyapatite [2] = assay: Binding affinity to bone mineral hydroxyapatite assessed as binding index after 24 hrs by UV-spectrophotometer analysis relative to 5-fluorouracil; design: concentration or dose not given beside the values
In short: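 Hydroxyapatite (25 mg/ml) added to 5 ml conjugate solutions at 500 µg/ml (C0). Sonicated 5 min, then held in a 37 °C water bath for […] or over 24 h. Unbound conjugate read by UV at 254 nm against an absorbance–concentration calibration line. Tetracycline as positive control. Binding index given as mean ± SD, n = 3.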

Mus musculus = organism: Mus musculus; assay: Cmax in mouse; format: ADME, organism-based; settings: in vivo
[3] = Apparent volume of distribution in mouse; format: ADME, organism-based; settings: in vivo, read-out: Vz
[4] = AUC in mouse; format: ADME, organism-based; settings: plasma
Plasma [5] = assay: Prodrug activation in 50% human plasma assessed as 5-fluorouracil release after 60 hrs by RP-HPLC analysis; format: cell-free
In short: (§1)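 Conjugates incubated at 37 °C in PBS pH 7.4 or in 50% (v/v in PBS) human plasma, with a little DMSO added for solubility. Released 5-FU measured by RP-HPLC at 1.0 mL/min, detection at 256 nm, 25 °C.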

[6] = Half life in mouse; format: ADME, organism-based; settings: in vivo
MG-63 [7] = assay: Cytotoxicity against human MG63 cells after 3 days by MTT assay in presence of 50% human plasma; format: functional, cell-based
In short: (§2)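 MG-63 or HeLa cells plated at 5×10³ cells/well. Exposed to conjugates at 1–64 µM (5-FU-equivalent), with or without human plasma, for 72 h under 5% CO₂. MTT then added for 2 h and absorbance read at 490 nm. Mean and SD of three independent experiments.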

HeLa [8] = assay: Cytotoxicity against human HeLa cells after 3 days by MTT assay; format: functional, cell-based; settings: 72 h; in short: as §2
Femur [9] = assay: Biodistribution in po dosed mouse femur after 1 hr; format: ADME, organism-based; settings: in vivo
In short: (§3)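 Mice dosed orally. At 1 h or 12 h, kidney, liver, femur and blood collected. Organs rinsed in cold saline, blotted, extracted with methanol, diluted and centrifuged before analysis. Mean and SD of three independent experiments.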

Femur [10] = assay: Biodistribution in po dosed mouse femur after 12 hrs; format: ADME, organism-based; settings: in vivo; in short: as §3
Plasma [11] = assay: Prodrug activation in 50% human plasma assessed as 5-fluorouracil release after 5 days by RP-HPLC analysis; format: cell-free; settings: 120 h; in short: as §1
HeLa [12] = assay: Cytotoxicity against human HeLa cells after 3 days by MTT assay in presence of 50% human plasma; format: functional, cell-based; in short: as §2
MG-63 [13] = assay: Cytotoxicity against human MG63 cells after 3 days by MTT assay; format: functional, cell-based; settings: MG-63, 72 h; in short: as §2
[14] = Prodrug activation in phosphate buffered saline at pH 7.4 assessed as 5-fluorouracil release after 5 days by RP-HPLC analysis; settings: buffer, pH 7.4, 120 h; in short: as §1
[15] = Prodrug activation in phosphate buffered saline at pH 7.4 assessed as 5-fluorouracil release after 60 hrs by RP-HPLC analysis; settings: buffer, pH 7.4, 60 h; in short: as §1

Row | Compound | Activity (Hydroxyapatite [1]) [%] | Activity (Hydroxyapatite [2]) [%] | Cmax (Mus musculus) [µg/mL] | Vd [3] [L/kg] | AUC [4] [µg·h/mL] | Activity (Plasma [5]) [%] | half-life [6] [h] | Activity (MG-63 [7]) | IC50 (HeLa [8]) [µM] | Drug uptake (Femur [9]) | Drug uptake (Femur [10]) | Activity (Plasma [11]) [%] | Activity (HeLa [12]) | IC50 (MG-63 [13]) [µM] | Activity [14] [%] | Activity [15] [%]
1 | CN(C)[C@@H]1C(O)=C(C(N)=O)C(=O)[C@@]2(O)C(O)=C3C(=O)c4c(O)cccc4[C@@](C)(O)[C@H]3C[C@@H]12 | 24.1 | 56.2 |  |  |  |  |  |  |  |  |  |  |  |  |  | 
2 | O=C(O)C[C@H](NC(=O)[C@H](CC(=O)O)NC(=O)[C@H](CC(=O)O)NC(=O)[C@H](CC(=O)O)NC(=O)CCC(=O)OCn1cc(F)c(=O)[nH]c1=O)C(=O)O (X1-DDDD-OH) | 16.6 | 42.5 |  |  |  |  |  |  |  |  |  |  |  |  |  | 
3 | O=C(O)C[C@H](NC(=O)[C@H](CC(=O)O)NC(=O)[C@H](CC(=O)O)NC(=O)[C@H](CC(=O)O)NC(=O)[C@H](CC(=O)O)NC(=O)CCC(=O)OCn1cc(F)c(=O)[nH]c1=O)C(=O)O (X1-DDDDD-OH) | 13.4 | 25.5 |  |  |  |  |  |  |  |  |  |  |  |  |  | 
4 | O=C(O)C[C@H](NC(=O)[C@H](CC(=O)O)NC(=O)[C@H](CC(=O)O)NC(=O)[C@H](CC(=O)O)NC(=O)[C@H](CC(=O)O)NC(=O)[C@H](CC(=O)O)NC(=O)CCC(=O)OCn1cc(F)c(=O)[nH]c1=O)C(=O)O (X1-DDDDDD-OH) | 37.8 | 69.7 | 51100 | 32.2 | 90.1 | 60.3 | 6.75 | Active | > 64 | Active | Active | 80 | Active | > 64 |  | 
5 | O=C(O)C[C@H](NC(=O)[C@H](CC(=O)O)NC(=O)[C@H](CC(=O)O)NC(=O)[C@H](CC(=O)O)NC(=O)Cn1cc(F)c(=O)[nH]c1=O)C(=O)O ({Acetyl(5-fluorouracil-1-yl)}-DDDD-OH) | 14.3 | 40.2 |  |  |  |  |  |  |  |  |  |  |  |  |  | 
6 | O=C(O)C[C@H](NC(=O)[C@H](CC(=O)O)NC(=O)[C@H](CC(=O)O)NC(=O)[C@H](CC(=O)O)NC(=O)[C@H](CC(=O)O)NC(=O)Cn1cc(F)c(=O)[nH]c1=O)C(=O)O ({Acetyl(5-fluorouracil-1-yl)}-DDDDD-OH) | 11.6 | 19.8 |  |  |  |  |  |  |  |  |  |  |  |  |  | 
7 | O=C(O)C[C@H](NC(=O)[C@H](CC(=O)O)NC(=O)[C@H](CC(=O)O)NC(=O)[C@H](CC(=O)O)NC(=O)[C@H](CC(=O)O)NC(=O)[C@H](CC(=O)O)NC(=O)Cn1cc(F)c(=O)[nH]c1=O)C(=O)O ({Acetyl(5-fluorouracil-1-yl)}-DDDDDD-OH) | 31.4 | 62.7 | 42400 | 24.1 | 76.5 | 47.4 | 4.36 | Active | > 64 | Active | Active | 60 | Active | > 64 | 5 | 3.2
8 | O=c1[nH]cc(F)c(=O)[nH]1 [FLUOROURACIL] | 0 | 0 |  | 24.1 | 76.5 |  | 4.36 |  | 4 | Active | Active |  |  | 8 |  | 
